The values below come from the RNAGym collection of RNA variant scans (doi:10.1126/science.aae0568).

B1: tRNA (parent)
chain: GUUCCGUUGGCGUAAUGGUAACGCGUCUCCCUCCUAAGGAGAAGACUGCGGGUUCGAGUCCCGUACGGAACG

Variants at the floor of the assay were thinned out.

Variants of B1 are the subject of the series. Description: yeast fitness relative to wild type (ratio to wild type); higher = fitter; tRNA-Arg(CCU), competitive growth, 37 C, YPD. The method in brief: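 Genotype frequency changes were the basis for Darwinian fitness relative to wild type. The frequencies came from 100-nucleotide paired-end sequencing of gene amplicons from the start population and each end population of pooled yeast strains with tRNA-Arg(CCU) gene variants at the native locus. Competition ran in YPD at 37°C for 24 hours in six replicates, genotypes needed ≥ 100 starting reads, and estimates < 0.5 were set to 0.5.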
Take GUUCCGUUGGCGUAAUGAUAACGCGUCUCCCUCCUAAGGAGAAGACUGCGGGAGCGAGUCCCGUACGGAACG [G18A U53A U54G]: the yeast fitness is ≤ 0.5.

Turning to GUUCCGUUGGGGUAAUGGUAACGCGUCUCCAUCCUAAGAAGAAGACUGCGGGUUCGAGUCCCGUACGGAACG [C11G C31A G39A], the yeast fitness is ≤ 0.5.

Turning to GUUCCGUUGGCGUAAUCGUAACGGGUCACUCUCCUAAGGAGAAGACUGCGGGUUCGAGUCCCGUACGGAACG [G17C C24G U28A C30U], the yeast fitness came to 0.646.

For GAUCCGUUGGCGUAAGGGUAACGCGUCUCCCUCCUAAGGAGAAGACUGCGGGUUCGAGUCCCGUAGGCAACG [U2A U16G C66G G68C], the yeast fitness was ≤ 0.5.

On to GUUCCGUUGGCGUAACGGUUACGUGUCUCCCUCCUAAGGAGAAGACUGAGGGUUCGAGUCCCGUACGGAACG [U16C A20U C24U C49A], for which the yeast fitness is ≤ 0.5.

In the case of GUUGCGUUGGCGUAAUGGUAACGCGUCUGCCUCCUCUGGCGAAGGCUGCGAGUUCGAGUCCCGUACGGAUCG [C4G C29G A36C A37U A40C A45G G51A A70U], the yeast fitness is ≤ 0.5.

Take GUUCGGUUCGCGCAAUGGUAGCGCGUCUCCCUCCUAAGGAGAAGACUGCGGGUUCGAGUCCCGUACGGAACG [C5G G9C U13C A21G]: the yeast fitness was ≤ 0.5.

Regarding GUUCCGUUGGCGUAAUGGUAACGCGUCUUCCUCCUAAGGAGAGAAAUGCGGGUUCGAGUCCCGUACGGAACG [C29U A43G G44A C46A], the yeast fitness turned out to be 0.609.

For the variant GUUCCGUUGGCGUAAUGGUAACGCGUCUCCCUCCUAAGGAGAAGAAAGCGGGUUCGAGUCCCGUACGGAACG [C46A U47A], the yeast fitness turned out to be 1.04.

Consider GUGCCGUUGGCGUAAUGGUAACGCGUCUCCCUCCUAAGGAGAACACUGCGGGUUGGAGUCCCGUACGGAACG [U3G G44C C55G], for which the yeast fitness was ≤ 0.5.

For GUUACGUUGGCGUACUGGUAACGCGUCUCCCUCCUAAGGAGAAGACUGCGGGUUUGAGUCCCGUACGGAACG [C4A A15C C55U], the yeast fitness came to 0.58.

As to GUUCCGUUGGCGUAAUGGUAACGCGUCUCCCUCCUGUGGAGAAGACUGCGGGUUCCAGUCCCGUACGGAACG [A36G A37U G56C], the yeast fitness is ≤ 0.5.

Take GUACCGUUGGCGUAAUAGUAAUGCGUCUCCCUCCCAAGGAGAAGACUGCGGGUUCGAGUCCCGUGCGGAACG [U3A G17A C22U U35C A65G]: the yeast fitness was ≤ 0.5.

For the variant GUUCCGUUGGCGUAAUGGUUACGCGUCUCCCUCCUAAGGAGAAGACUGCGGGUACGAGUCCCGUACGGAACG [A20U U54A], the yeast fitness came to 0.699.

On to GUCCCGUUGGCGUAAUGGAAACGCGUUUCCCUCCUAAGGAGAAGACUGCGGGUUCGAGUCCCGUACGGAACG [U3C U19A C27U], for which the yeast fitness amounted to 0.696.

For the variant GUUCCGUUGGCGUUAUGGUAACGCGUCUCCCUCCUAAGGAGAAGUCUGCGGGUUCGACUCCCGUACGGAACG [A14U A45U G58C], the yeast fitness was ≤ 0.5.

Take GUUCCGUUGGCGUAAUGGUAACGCGUCUUCUUCCUAAGGAGAAGACUGCGGGUGCGAGUCCCGUUCAGAACG [C29U C31U U54G A65U G67A]: the yeast fitness turned out to be 0.565.

As to GUUCCGUUGGCGUAAUGGUAAUGCGUCUCCCCCCUAAGGAGAAGACUGCGGGUUCGAGUCGCGUACGGCACG [C22U U32C C61G A69C], the yeast fitness is ≤ 0.5.

With GUUCCGUUGGCGUAAUGGUAACGCGUCUCCCUCCUAAGGAGAAGCCUGCGGGUUCGAGUCCCGGACGGAACG [A45C U64G], the yeast fitness came out at 0.654.

For GUUCCGUUGGCGUAAUGGUAACGCGUCUCCCUCCUAAGGAGAUGACUGCGGGUUCGAGUGCCGUAUGGAACG [A43U C60G C66U], the yeast fitness came out at 0.534.

Consider GUUCCGUUGGCGAAAUGGUAACGCGUCUGCCUCCUAAGGAGAAGAGUGCGGGUUCGAGUCCCGUACGGAACG [U13A C29G C46G], for which the yeast fitness is 0.583.

GUUUCGUUGGCCUAAUGGUACCGCGUCUGCCUCCUGAGGAGAAGAUUGCGGGUUCGAAUCCCGUACGGAACG [C4U G12C A21C C29G A36G C46U G58A]: the yeast fitness was ≤ 0.5.

Turning to GUUCCGUUGGCGUAAUGGUAACGCGUAUCCCUCCUAAGGAGAAGACUGCGGGUUCGACUCCCGUACGGCACG [C27A G58C A69C], the yeast fitness amounted to 0.719.

In the case of GUUUCGUGGGCGUAAUGGAACCGCGUCUCCCUCCUAAGGAGAAGACUGCGGGUUCGAGUCCCGUACGGAUCG [C4U U8G U19A A21C A70U], the yeast fitness is ≤ 0.5.

On to GUUACGUUGGCGUAAUGGUAACGCGUCUCCCUCCUAAGGCGAAGACUGGGGGUUCGAGUGCCGUACGGAACG [C4A A40C C49G C60G], for which the yeast fitness was ≤ 0.5.

Turning to GUUCCGUUGGCGUAAUGGUAACGCGUCUCUCUCCUAAGGAGAAGACUACGGGUUCGAGUCCCGUACGGAACG [C30U G48A], the yeast fitness is 0.861.

Turning to GUUCCGUUGGCGUAAUGGUAACGCGUCUCACUCGUAAGGAGAAGACUGCGGGUUCGAGUCCCGUACGGAACG [C30A C34G], the yeast fitness came out at 0.682.

For the variant GUUCCGUUGGCGUCAUGGUACCGCGUUUCCCUCCUAAGGAGAAGACUGCGGGUUCGAGUCCCGUACGGAACG [A14C A21C C27U], the yeast fitness is ≤ 0.5.

For GUUCCGAUGGCGUAGUGAUAACGCGUCUCCCUCCUAAGGAGAAGACUGCGGGUUCGAGUCCCGUACGGAACG [U7A A15G G18A], the yeast fitness came to 0.669.

As for GUUCCGUUGGCGUAAUGGUAACGCGUCUACCUCCUACGGUGAAGACUGCGGGUUCGAGUCCCAUACGGAACG [C29A A37C A40U G63A], the yeast fitness turned out to be 0.519.

GUUCCGAUGGCGUAAUGGGAACGCGUCUCCCUCCUAAGGAGAAGACUGCGGGUUCGAAUCCCGUACGGAACG [U7A U19G G58A]: the yeast fitness is ≤ 0.5.

As to GUUUCGUUGGCGUAAUGGUAACGCGUCUCCCUCCUAACGAGAAGACUGCGGGUUCGAGUCCCGUGCGGAACG [C4U G38C A65G], the yeast fitness worked out at 0.621.

For GUUCCGUUGGCGUAAUGGUAACGCGUCUCCCUCCUAAGGAGAAGUGUGCGGGUUCGAGUCCCAUACGGAACG [A45U C46G G63A], the yeast fitness is ≤ 0.5.

As for GUUCCGUUGACGUAAUGGUAACGGGUCUCCCUCCUAAGGAGAAGACCGCGGGUUCGAGUCCUGUACGGAACG [G10A C24G U47C C62U], the yeast fitness was ≤ 0.5.

Regarding GAUCCGUUGGCGUAAUGGUAACGCGUCUCCAUCCUAAGGUGAAGACUGCGGGGUCCAGUCCGGUACGGAACG [U2A C31A A40U U53G G56C C62G], the yeast fitness was ≤ 0.5.

In the case of GUUCCGUUGGCCUAAUGGUAACGCGUCUCCCUCCUCUGGAGAAGACUGCGGGUUCGAGUCCCGUACGGAACG [G12C A36C A37U], the yeast fitness was ≤ 0.5.

Turning to GUUGCGUUGGCGUAAUGGUAACGCGUCUCCCUCCUAAGGAGAAGACUGCGGGUUCGAGUCCCGUAAGGAACG [C4G C66A], the yeast fitness came to 0.61.
